# Screens as filed in PubChem.
# The list is not random: actives were taken first. Their share in the collection is about 4.2%.
# KCNQ1 inh = blocks the human KCNQ1 potassium channel. P51787. CHO-K1 KCNQ1, FluxOR thallium flux fluorescence; stronger effect = higher value. B-score at 10 µM. 310,000 tested, 1.3% active. AID 2642;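 active = compounds whose thallium flux B-score, printed positive for inhibition, exceeds three library SD while starting fluorescence stays within three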;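 note: channel opened by potassium depolarization with thallium stimulus after 20 min compound exposure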
# AI-2 QS modul = Vibrio harveyi AI-2 quorum sensing modulation; 300,000 tested, 0.4% active; Vibrio harveyi JMH597 AI-2 luminescence/OD600 ratio, 9 h; stronger effect = lower value; strain lacks LuxN and CqsS sensors; 0 = neutral-control median; activity change, % at 7.5 µM; in the data active = activity change below about -75%, passing the limit was not always enough;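 note: luminescence divided by OD600 gain over 9 h not by final OD600 alone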
# Mot1-301 SUMO = SUMOylation pathway inhibition by Mot1-301 growth rescue | S. cerevisiae Mot1-301 growth rescue, ATP luminescence, 38.5C; percent above DMSO median, 100 means doubled | growth rescue, % at 18.8 µM | 320,000 tested, 1% active | AID 2716;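 active = every valid replicate shows activation above 250% relative to neutral control wells; inactive = the rest, any valid replicate at or below 250%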
# KCC2 mod = KCC2 (human) Cl- transport modulation; KCC2 cells, thallium flux FluoZin-2 fluorescence; 190,000 tested, 2.2% active; B-score of Tl+ flux slope (higher = more flux/activation; lower = inhibition) at 10 µM; AID 1456; Q9H2X9;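 active = thallium flux slope and its plate-corrected score both differing from the plate sample mean at a set confidence after two filtering rounds, in either direction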;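 note: slope of fluorescence scaled to starting intensity during 10 to 20 s after thallium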
# KCNQ1 pot = potentiates or activates the human KCNQ1 potassium channel; 310,000 tested, 0.35% active; B-score at 10 µM; CHO-K1 KCNQ1, thallium flux FluxOR fluorescence; stronger effect = higher value; AID 2648; P51787;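 active = fluorescence ratio B-score, a plate-corrected score, at least three library SD, with initial intensity B-score within 5 SD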
#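 Assay system: CHO-K1 cells stably expressing KCNQ1; Medium: assay buffer with matched DMSO; Also added: K+/Tl+ depolarizing stimulus; Dosing: single dose; Timing: dye 90 min, compound 20 min, room temperature; Measured by: kinetic FluxOR thallium fluorescence, 10-s 1-Hz baseline, 110-s post-stimulus read; Read-out: peak-minus-minimum fluorescence over initial fluorescence, negative-control normalized, B-scored.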
# hERG protect = shields human hERG channel from block by proarrhythmic agents | AID 1511 | activation (rescue from dofetilide block), less the hit threshold, % at 10 µM | 310,000 tested, 0.51% active | CHO-hERG, FluxOR thallium flux, dofetilide IC70 present | Q12809;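 active = activation above the mean of controls blocked by dofetilide plus 5 SD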;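 note: thallium influx through hERG after potassium depolarization seen as dye fluorescence rise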
# Target sequence (Q12809 whole entry, looked up): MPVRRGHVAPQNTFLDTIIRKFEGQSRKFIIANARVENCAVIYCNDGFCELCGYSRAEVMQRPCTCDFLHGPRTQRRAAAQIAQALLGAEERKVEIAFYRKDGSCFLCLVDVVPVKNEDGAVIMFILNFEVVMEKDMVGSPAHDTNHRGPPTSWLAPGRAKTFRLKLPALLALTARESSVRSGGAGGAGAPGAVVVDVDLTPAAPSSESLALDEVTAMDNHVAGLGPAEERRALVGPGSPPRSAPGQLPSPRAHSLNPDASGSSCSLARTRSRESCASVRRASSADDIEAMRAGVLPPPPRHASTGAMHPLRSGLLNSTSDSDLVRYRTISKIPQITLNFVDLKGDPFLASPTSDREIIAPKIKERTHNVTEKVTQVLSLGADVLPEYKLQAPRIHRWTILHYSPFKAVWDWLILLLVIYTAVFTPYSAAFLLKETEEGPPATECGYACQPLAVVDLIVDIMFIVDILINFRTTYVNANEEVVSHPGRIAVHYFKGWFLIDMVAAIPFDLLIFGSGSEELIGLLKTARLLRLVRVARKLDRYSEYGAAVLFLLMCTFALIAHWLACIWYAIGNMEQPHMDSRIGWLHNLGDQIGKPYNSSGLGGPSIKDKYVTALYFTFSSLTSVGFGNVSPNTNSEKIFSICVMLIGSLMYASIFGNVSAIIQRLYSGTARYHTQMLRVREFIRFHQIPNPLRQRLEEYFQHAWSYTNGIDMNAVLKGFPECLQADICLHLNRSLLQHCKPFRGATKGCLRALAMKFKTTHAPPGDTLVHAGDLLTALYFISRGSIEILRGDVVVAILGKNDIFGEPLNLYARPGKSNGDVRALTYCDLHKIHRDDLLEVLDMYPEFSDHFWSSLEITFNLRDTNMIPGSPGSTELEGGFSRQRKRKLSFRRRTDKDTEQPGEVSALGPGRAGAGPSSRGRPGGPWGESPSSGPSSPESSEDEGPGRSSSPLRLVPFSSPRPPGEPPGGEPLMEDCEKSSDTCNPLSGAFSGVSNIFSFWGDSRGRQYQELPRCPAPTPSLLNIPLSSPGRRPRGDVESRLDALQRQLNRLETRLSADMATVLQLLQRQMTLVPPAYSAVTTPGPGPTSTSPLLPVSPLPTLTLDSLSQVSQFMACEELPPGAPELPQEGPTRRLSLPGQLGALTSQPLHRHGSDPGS
# KCNQ1 block val = human KCNQ1 channel inhibition, validation assay; shares compounds with KCNQ1 inh; inhibition, % at 10 µM; KCNQ1 cell line, FluxOR thallium flux fluorescence; 1,600 tested, 93% active;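 active = primary screen active, with duplicate mean exceeding buffer control mean plus 3 SD of buffer wells, cut at about 28% in these data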
# CHO Tl flux = KCNQ1 inhibitor counter-screen hit in parental CHO cells | shares compounds with KCNQ1 inh | parental CHO-K1, FluxOR thallium flux fluorescence ratio; stronger effect = lower value; zero means no signal rise above baseline | fluorescence ratio (Tl flux) at 10 µM | 1,600 tested, 21% active;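 active = mean of duplicate thallium-flux fluorescence ratios in parental host cells more than 5 SD below the buffer control mean, cut at about 0.38 in these data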;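 note: ratio is peak minus minimum fluorescence divided by baseline fluorescence; actives read low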
# KCNQ1 ephys val = confirmation of human KCNQ1 potassium channel inhibitors by electrophysiology; KCNQ1-CHO cells, automated patch clamp current; 490 tested, 20% active; shares compounds with KCNQ1 inh; calls only at 10 µM;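 active = KCNQ1 current drop exceeding 3 SD of negative control wells, seen in both duplicate runs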;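 note: steady state current during a 2 s step from -80 to +40 mV; negative values mean current inhibition and positive values mean potentiation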
# KCNQ2 spec = rat KCNQ2 inhibition in KCNQ1 inhibitor specificity screen; shares compounds with KCNQ1 inh; KCNQ2 cells, FluxOR thallium flux fluorescence; inhibition, % at 10 µM; 1,600 tested, 71% active; AID 651746;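 active = mean percent inhibition of the KCNQ2 thallium signal more than 5 SD above the buffer-only control wells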;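 note: KCNQ2 expressed in CHO cells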
# KCNQ1-KCNE1 inh = KCNQ1 inhibitor that also blocks human KCNQ1/KCNE1 channel. KCNQ1/KCNE1 cells, FluxOR thallium flux fluorescence. 1,600 tested, 77% active. inhibition, % at 10 µM. AID 652147. shares compounds with KCNQ1 inh;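 active = mean percent inhibition of duplicate wells above the buffer-only control mean plus 3 SD of those controls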
# Mot1 SUMO dose = SUMO pathway inhibitors in yeast Mot1-301 growth; S. cerevisiae Mot1-301 galactose growth, ATP luminescence, 24 h; -100 = growth of slx-deleted rescue strain; growth activity, percent, % at 42 µM; shares compounds with Mot1-301 SUMO; 2,300 tested, under 10 active; AID 493004;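 active = Signal drops as the depositor expects, and the fitted half-maximal dose is no more than ten times the top valid tested dose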;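 note: more negative values mean stronger growth rescue toward the control strain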
# Numbers stand for hits; - = inactive; . = no result shown; + = active, no number.
SMILES,KCNQ1 inh,AI-2 QS modul,Mot1-301 SUMO,KCC2 mod,KCNQ1 pot,hERG protect,KCNQ1 block val,CHO Tl flux,KCNQ2 spec,KCNQ1-KCNE1 inh,others
O=C(c1ccccc1)C(CN1CCCC1)c1ccccc1 (centres undefined),-,-,560,-,-,-,.,.,.,.,Mot1 SUMO dose=-
Cc1cc([N+](=O)[O-])c(Cl)cc1NC(=O)C(C)C,-,-,-,-,-,-,.,.,.,.,
CC(C)n1c(O)c(C=NCc2cccnc2)c(=O)[nH]c1=S,-,-,-,-,-,-,.,.,.,.,
NC(=O)Cn1cc(C(=O)c2ccccc2)c2ccccc21,-,-,-,.,-,-,.,.,.,.,
CCCCCn1c(=O)c(C(=O)Nc2cnccn2)c(O)c2ccccc21,8,-,-,.,-,-,78,-,-,68%,
Cc1ccc(O)c(C(=O)c2cc(C(=O)NCCC(C)C)c(=O)n(CCC(C)C)c2)c1,19,-,-,-,-,-,130,-,126%,124%,KCNQ1 ephys val=-
NNC(N)=O,.,.,-,.,.,.,.,.,.,.,
Brc1cccc(CNCCc2ccc3c(c2)OCO3)c1,6,-,-,.,-,-,100,-,86%,54%,KCNQ1 ephys val=+
O=C(Cc1ccc(Cl)c(Cl)c1)NCC1(N2CCOCC2)CCCCC1,-,-,.,-,-,-,.,.,.,.,
Cc1nc2cc(C(F)(F)F)ccc2n1C1CCN(Cc2nnnn2Cc2cccs2)CC1,-,-,-,-,-,-,.,.,.,.,
CCOC(=O)C(O)(c1ccc(NC(=O)c2ccc(Cl)c(Cl)c2)cc1)C(F)(F)F (centres undefined),6,-,-,-,-,-,123,-,93%,144%,KCNQ1 ephys val=-
COc1ccc(-[n+]2c(-c3ccccc3)cc(-c3ccc(C)cc3)cc2-c2ccccc2)cc1,15,-,-,.,-,-,94,-,109%,163%,KCNQ1 ephys val=+
CCCCCn1c(=O)c(C(=O)Nc2ccccc2S(N)(=O)=O)c(O)c2ccccc21,9,-,-,-,-,-,75,-,-,-,
Cc1sc2c(c1C)C(c1ccc(C(C)(C)C)cc1)=NCC(=O)N2CC(=O)Nc1nccs1,6,-,-,-,-,-,84,-,-,94%,
CCCCCCCn1c(=O)c(C(=O)Nc2cnccn2)c(O)c2ccccc21,-,-,-,-,-,-,.,.,.,.,
Cn1c(O)c(Cc2cccc(Cl)c2Cl)c(=O)n(C)c1=O,-,-,-,.,-,-,.,.,.,.,
Cc1sc(-n2c(C)cc(C=C3C(=O)NC(=O)NC3=O)c2C)c(C#N)c1C,-,-,486,-,-,-,.,.,.,.,Mot1 SUMO dose=-
O=C1NC(=O)C(=Cc2ccc(N3CCOCC3)cc2)C(=O)N1,-,-,505,-,-,-,.,.,.,.,Mot1 SUMO dose=-
Cc1ccc(S(=O)(=O)N(C)N=O)cc1,.,.,-,.,.,.,.,.,.,.,
